≈ marks a conversion by molar mass, not a printed value.
Key:
[1] = system: Mycobacterium tuberculosis; test: Antimycobacterial activity against Mycobacterium tuberculosis H37Rv ATCC 27294 assessed as reduction in bacterial growth incubated for […] by alamar blue assay; assay type: functional
[2] = Kinetic solubility of compound in water incubated for 4 hrs by HPLC-MS/MS analysis; assay type: physicochemical; conditions: read-out: Kinetic_solubility
[3] = Kinetic solubility of compound in PBS at pH 7.4 incubated for 4 hrs by HPLC-MS/MS analysis; assay type: physicochemical; conditions: read-out: Kinetic_solubility
[4] = Metabolic stability in human liver microsomes assessed as half life at 1 uM measured upto 60 mins by HPLC-MS/MS analysis; assay type: ADME, Microsome
Outline: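 Half-life of the compound in human liver microsomes, expressed in minutes. Reported as mean ± SD, n = 3.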

[5] = Metabolic stability in human liver microsomes assessed as intrinsic clearance at 1 uM measured upto 60 mins by HPLC-MS/MS analysis; assay type: ADME, Microsome; conditions: read-out: CLH
Outline: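 Intrinsic clearance derived from the microsomal in vitro half-life as (0.693/t1/2) × (mL incubation/mg microsomes) × (45 mg microsomes/g liver) × (20 g liver/kg body weight). Expressed in mL min–1 kg–1.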

[6] = Glutathione reactivity of compound assessed as GSH adduct formation incubated for 24 hrs by HPLC-MS analysis; assay type: physicochemical; design: concentration or dose not given beside the values
Outline: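 Compounds incubated 24 h with GSH in 1:100 molar excess, then analysed by HPLC–MS/MS in full-scan mode. Both the singly charged [M + H]+ and doubly charged [M + 2H]2+ conjugate ions were monitored. Percentage conjugate = (sum of both conjugate ion peak areas)/(parent [M + H]+ peak area).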

[7] = system: Mycobacterium tuberculosis; test: Antimycobacterial activity against Mycobacterium tuberculosis assessed as reduction in bacterial growth by microdilution method; assay type: functional
[8] = system: Vero; test: Cytotoxicity against African green monkey Vero cells; assay type: cell-based; conditions: chlorocebus sabaeus
[9] = system: Mycobacterium tuberculosis; test: Antimycobacterial activity against Mycobacterium tuberculosis assessed as reduction in bacterial growth incubated for 21 days by REMA assay; assay type: functional; conditions: 504 h

Structure (SMILES)	MIC [1] [µM]	solubility kinetic at 4 h [2] [µM]	solubility kinetic at 4 h [3] [µM]	half-life at 1 µM [4] [min]	CLint scaled at 1 µM [5] [mL/min/kg]	Activity [6] [%]	MIC [7] [µM]	Activity [8]	MIC [9] [µM]
COc1ccc(-c2csc(Nc3ccc(C)cc3)n2)cc1	13 (≈ 3.85 µg/mL)	20 (≈ 5.93 µg/mL)	1.2 (≈ 0.356 µg/mL)	14.5	42.9	13.9	–	–	–
Cc1ccc(Nc2nc(-c3cc(C(F)(F)F)ccc3F)cs2)cc1	27.5 (≈ 9.69 µg/mL)	24 (≈ 8.46 µg/mL)	7.5 (≈ 2.64 µg/mL)	22.4	27.9	10.4	–	–	–
CCOC(=O)c1cc(-c2csc(Nc3ccc(C)cc3)n2)on1	–	54.9 (≈ 18.1 µg/mL)	27.7 (≈ 9.12 µg/mL)	3.3	189	3.7	1.5 (≈ 0.494 µg/mL)	–	–
Cc1ccc(Nc2nc(-c3cc(C(=O)Nc4ccccn4)no3)cs2)cc1	–	2.9 (≈ 1.09 µg/mL)	2.4 (≈ 0.906 µg/mL)	16.1	38.8	7.1	0.16 (≈ 0.0604 µg/mL)	–	–
Cc1ccc(Nc2nc(-c3cc(C(F)(F)F)ccc3F)co2)cc1	12.3 (≈ 4.14 µg/mL)	5.2 (≈ 1.75 µg/mL)	5.9 (≈ 1.98 µg/mL)	22.6	27.6	14.2	–	–	–
COc1ccc(-c2coc(Nc3ccc(C)cc3)n2)cc1	> 100	0.7 (≈ 0.196 µg/mL)	1.1 (≈ 0.308 µg/mL)	20.9	29.9	14.2	–	–	–
CCOC(=O)c1cc(-c2coc(Nc3ccc(C)cc3)n2)on1	2.3 (≈ 0.721 µg/mL)	9.1 (≈ 2.85 µg/mL)	6.8 (≈ 2.13 µg/mL)	2.7	226	15.8	–	Non-Toxic	–
Cc1ccc(Nc2nc(-c3cc(C(=O)Nc4ccccn4)no3)co2)cc1	–	24 (≈ 8.67 µg/mL)	9.3 (≈ 3.36 µg/mL)	15	41.5	2.1	–	Non-Toxic	6.9 (≈ 2.49 µg/mL)

From ChEMBL document CHEMBL4619794, “2-Aminooxazole as a Novel Privileged Scaffold in Antitubercular Medicinal Chemistry” (ACS Med Chem Lett, 2020)
